According to ChEMBL document CHEMBL4270643, “Structure-based drug design: Synthesis and biological evaluation of quinazolin-4-amine derivatives as selective Aurora A kinase inhibitors” (Eur J Med Chem, 2018):

Assays:
[1] = test system: SK-BR-3; experiment: Antiproliferative activity against human SKBR3 cells after 48 hrs by CCK8 assay; type: functional, cell-based
[2] = target: T1, Aurora kinase A (Homo sapiens, UniProt O14965); experiment: Inhibition of Aurora A (unknown origin) using FAM-labelled peptide as substrate pretreated for 10 mins followed by substrate addition and measured after 60 mins by fluorescence assay
T1 sequence (O14965 whole entry): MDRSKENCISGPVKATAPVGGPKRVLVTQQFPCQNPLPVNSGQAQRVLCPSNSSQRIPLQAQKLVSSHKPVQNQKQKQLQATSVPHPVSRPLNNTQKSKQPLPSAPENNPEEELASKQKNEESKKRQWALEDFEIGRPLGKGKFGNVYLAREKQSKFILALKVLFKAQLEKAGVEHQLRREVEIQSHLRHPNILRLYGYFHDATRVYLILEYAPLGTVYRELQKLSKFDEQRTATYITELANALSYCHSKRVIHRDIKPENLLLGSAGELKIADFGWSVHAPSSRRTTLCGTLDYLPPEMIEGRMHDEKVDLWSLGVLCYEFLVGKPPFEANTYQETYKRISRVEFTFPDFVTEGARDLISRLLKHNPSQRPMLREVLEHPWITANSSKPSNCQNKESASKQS
In short: (§1)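 Kinase IC50 values are the mean of at least two independent experiments; selectivity is the Aurora A/B ratio of these IC50s.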

[3] = test system: HeLa; experiment: Antiproliferative activity against human HeLa cells after 48 hrs by CCK8 assay; type: functional, cell-based
[4] = test system: MDA-MB-231; experiment: Antiproliferative activity against human MDA-MB-231 cells after 48 hrs by CCK8 assay; type: functional, cell-based; conditions: MDA-MB-231, 48 h
[5] = test system: MCF7; experiment: Antiproliferative activity against human MCF7 cells after 48 hrs by CCK8 assay; type: functional, cell-based
[6] = test system: DU-145; experiment: Antiproliferative activity against human DU145 cells after 48 hrs by CCK8 assay; type: functional, cell-based; conditions: DU-145, 48 h
[7] = test system: MOLT-4; experiment: Antiproliferative activity against human MOLT4 cells after 48 hrs by CCK8 assay; type: functional, cell-based
[8] = test system: K562; experiment: Antiproliferative activity against human K562 cells after 48 hrs by CCK8 assay; type: functional, cell-based
[9] = species on record: Homo sapiens; experiment: Selectivity ratio of IC50 for Aurora B (unknown origin) to IC50 for Aurora A (unknown origin)
[10] = target: Aurora kinase B (Homo sapiens, UniProt Q96GD4); experiment: Inhibition of Aurora B (unknown origin) using FAM-labelled peptide as substrate pretreated for 10 mins followed by substrate addition and measured after 60 mins by fluorescence assay; in short: as §1
[11] = Homo sapiens, HeLa, 48 h, read-out: IC50
[12] = Homo sapiens, MCF7, 48 h, read-out: IC50
[13] = Homo sapiens, SK-BR-3, 48 h, read-out: IC50
[14] = Homo sapiens, K562, 48 h, read-out: IC50
[15] = Homo sapiens, MOLT-4, 48 h, read-out: IC50

Chain of Aurora kinase B (Q96GD4 whole entry): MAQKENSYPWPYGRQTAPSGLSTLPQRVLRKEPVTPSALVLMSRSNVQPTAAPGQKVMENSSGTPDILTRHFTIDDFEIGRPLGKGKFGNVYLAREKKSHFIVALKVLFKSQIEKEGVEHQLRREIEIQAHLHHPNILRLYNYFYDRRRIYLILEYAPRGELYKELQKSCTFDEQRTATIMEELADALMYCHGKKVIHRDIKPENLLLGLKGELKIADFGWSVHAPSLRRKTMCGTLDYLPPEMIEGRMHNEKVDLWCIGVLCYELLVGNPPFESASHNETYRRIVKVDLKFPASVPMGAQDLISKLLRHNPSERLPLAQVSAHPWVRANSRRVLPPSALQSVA

| IC50 ([1]; sk-br-3) | IC50 [2] | IC50 [3, 11] | IC50 [4] | IC50 [5, 12] | IC50 [6] | IC50 ([7]; molt-4) | IC50 ([8]; k562) | Ratio IC50 [9] | IC50 [1, 13] | IC50 [10] | IC50 [8, 14] | IC50 ([5]; mcf7) | IC50 [7, 15] | IC50 ([3]; hela) | Structure (SMILES) |
| --- | --- | --- | --- | --- | --- | --- | --- | --- | --- | --- | --- | --- | --- | --- | --- |
| Not Active | 0.132 µM | > 30 µM | > 30 µM | > 30 µM | > 30 µM | Not Active | Not Active | – | – | – | – | – | – | – | Cc1cc(Nc2nc(-c3ccccc3)nc3cc(Cl)ccc23)n[nH]1 |
| – | 0.128 µM | 3.75 µM | 11 µM | > 30 µM | 10.4 µM | – | – | 40 | 7.15 µM | 5.07 µM | 15 µM | – | 10.4 µM | – | Cc1cc(Nc2nc(-c3ccc4ccccc4c3)nc3ccccc23)n[nH]1 |
| – | 0.072 µM | 9.7 µM | 11.2 µM | > 30 µM | > 30 µM | Not Active | – | 88 | 10.7 µM | 6.28 µM | > 30 µM | – | – | – | Cc1cc(Nc2nc(-c3ccccc3)nc3cc(F)ccc23)n[nH]1 |
| – | 0.034 µM | 1.31 µM | 1.32 µM | 3.6 µM | 4.73 µM | – | – | 22 | 2.03 µM | 0.773 µM | 2.12 µM | – | 1.2 µM | – | COc1ccc2c(Nc3cc(C)[nH]n3)nc(-c3ccccc3)nc2c1 |
| – | – | 0.883 µM | 2.88 µM | 6.16 µM | 7.99 µM | – | – | 30 | 2.54 µM | – | 2.99 µM | – | 5.15 µM | – | Cc1cc(Nc2nc(-c3ccccc3)nc3ccccc23)n[nH]1 |
| – | 0.188 µM | 5.22 µM | 17 µM | > 30 µM | > 30 µM | – | – | 61 | 14.7 µM | 11.5 µM | > 30 µM | – | 8.82 µM | – | Cc1cc(Nc2nc(C(=O)c3ccccc3)nc3ccccc23)n[nH]1 |

The next lines start with the compound.

| Structure (SMILES) | IC50 ([1]; sk-br-3) | IC50 [2] | IC50 [3, 11] | IC50 [4] | IC50 [5, 12] | IC50 [6] | IC50 ([7]; molt-4) | IC50 ([8]; k562) | Ratio IC50 [9] | IC50 [1, 13] | IC50 [10] | IC50 [8, 14] | IC50 ([5]; mcf7) | IC50 [7, 15] | IC50 ([3]; hela) |
| --- | --- | --- | --- | --- | --- | --- | --- | --- | --- | --- | --- | --- | --- | --- | --- |
| Cc1cc(Nc2nc(-c3ccccc3)nc3cc([N+](=O)[O-])ccc23)n[nH]1 | – | 0.325 µM | 10.1 µM | 9.83 µM | > 30 µM | 7.36 µM | – | – | > 308 | 8.86 µM | > 100 µM | 12 µM | – | – | – |
| COc1ccc(C(=O)c2nc(Nc3cc(C)[nH]n3)c3ccc(Cl)cc3n2)cc1 | Not Active | 0.744 µM | > 30 µM | 12.3 µM | – | 12.5 µM | – | Not Active | > 134 | – | > 100 µM | – | Not Active | – | – |
| Cc1cc(Nc2nc(Cc3ccccc3)nc3ccccc23)n[nH]1 | – | 0.069 µM | 1.52 µM | 3.12 µM | 13.3 µM | 4.44 µM | – | – | 18 | 9.1 µM | 1.27 µM | 2.29 µM | – | 5.79 µM | – |
| Cc1cc(Nc2nc(-c3ccccc3)nc3ccccc23)[nH]n1 | – | 0.028 µM | – | – | – | – | – | – | – | – | 0.858 µM | – | – | – | – |
| Cc1cc(Nc2nc(-c3ccccc3)nc3cc(N4CCC(C(=O)O)CC4)ccc23)n[nH]1 | – | 0.006 µM | 1.86 µM | 10.5 µM | 6.04 µM | 21.5 µM | – | – | 20 | 16.3 µM | 0.127 µM | 5.52 µM | – | 2.2 µM | – |
| COc1cccc2c(Nc3cc(C)[nH]n3)nc(-c3ccccc3)nc12 | – | 0.025 µM | 0.817 µM | 1.9 µM | 4.17 µM | 6.36 µM | – | – | 21 | 1.85 µM | 0.547 µM | 2.3 µM | – | 2.86 µM | – |
| Cc1ccc(C(=O)c2nc(Nc3cc(C)[nH]n3)c3ccc(Cl)cc3n2)cc1 | Not Active | 1.3 µM | – | > 30 µM | – | 16 µM | – | Not Active | > 77 | – | > 100 µM | – | Not Active | – | Not Active |
| CN1CCN(c2ccc3c(Nc4cc[nH]n4)nc(-c4ccccc4)nc3c2)CC1 | – | 5.95 µM | 7.85 µM | 3.98 µM | 7.88 µM | 5.27 µM | – | – | 2.4 | 6.12 µM | 14.4 µM | 6.75 µM | – | – | – |
| COc1cccc2c(Nc3cc(C)[nH]n3)nc(Cc3ccccc3)nc12 | – | 0.041 µM | 1.45 µM | 2.62 µM | 6.28 µM | > 10 µM | – | – | 22 | 2.72 µM | 0.893 µM | 1.44 µM | – | 4.81 µM | – |
| COc1cccc(OC)c1C(=O)c1nc(Nc2cc(C)[nH]n2)c2ccc(N3CCC(C(=O)OC(C)(C)C)CC3)cc2n1 | – | 0.217 µM | 0.526 µM | 1.38 µM | 1.51 µM | 3.61 µM | – | – | > 276 | 2.75 µM | > 60 µM | 0.373 µM | – | – | – |
| Cc1cc(Nc2nc(-c3ccccc3)nc3c([N+](=O)[O-])cccc23)n[nH]1 | – | 0.174 µM | 2.46 µM | 3.47 µM | 4.53 µM | 6.62 µM | – | – | 26 | 4.59 µM | 4.59 µM | 6.43 µM | – | 6.48 µM | – |
| Cc1cc(Nc2nc(-c3ccccc3)nc3cc(N4CCN(C)CC4)ccc23)n[nH]1 | – | 0.01 µM | 0.179 µM | 0.142 µM | 0.654 µM | 0.409 µM | – | – | 30 | 2.49 µM | 0.27 µM | 0.191 µM | – | 0.149 µM | – |
| Cc1cc(Nc2nc(C(C)C)nc3ccccc23)n[nH]1 | – | 0.103 µM | 2.81 µM | 4.8 µM | 10.7 µM | 7.43 µM | – | – | 11 | 11.9 µM | 1.15 µM | 3.92 µM | – | – | – |
